An excerpt weighted towards active compounds, which were near 10% of everything screened.
Diaphorase act = diaphorase activation or chemical reduction counter-screen. activation factor at 20 µM. 190,000 tested, 0.005% active. Diaphorase/resazurin coupled assay, resorufin fluorescence, 16 min; stronger effect = higher value; 1 = vehicle wells, 0 = NADH-free wells;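 active means diaphorase activity raised at least twofold by the compound at 20 µM; inactive means activation factor below 2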
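Material: Clostridium kluyveri diaphorase, purified enzyme; Quantity: enzyme 0.07 U/mL final; Medium: HEPES pH 7.4 buffer with MgCl2 and Tween 20; Dosing: single compound dose of 20 µM, 1% DMSO final; Schedule: 16 min reaction at room temperature; Measured by: red resorufin fluorescence at 544/590 nm excitation/emission.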
Lmaj promast = reduces viability of Leishmania major promastigotes; resazurin fluorescence viability; inhibition, % at 10 µM; 200,000 tested, 9% active; AID 1063; in the data active means inhibition above about 50%;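 further: promastigotes grown with compound for 44 hours at 28 °C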
PMI act hi M6P = activators of human phosphomannose isomerase at near-saturating mannose 6-phosphate; 190,000 tested, 0.34% active; activation factor at 20 µM; coupled PMI enzyme assay, resazurin fluorescence, 20 min; stronger effect = higher value; 1 = untreated enzyme, 0 = substrate-free blank;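 active means activation factor of 2 or more at 20 µM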
Target sequence (P34949 whole entry, looked up): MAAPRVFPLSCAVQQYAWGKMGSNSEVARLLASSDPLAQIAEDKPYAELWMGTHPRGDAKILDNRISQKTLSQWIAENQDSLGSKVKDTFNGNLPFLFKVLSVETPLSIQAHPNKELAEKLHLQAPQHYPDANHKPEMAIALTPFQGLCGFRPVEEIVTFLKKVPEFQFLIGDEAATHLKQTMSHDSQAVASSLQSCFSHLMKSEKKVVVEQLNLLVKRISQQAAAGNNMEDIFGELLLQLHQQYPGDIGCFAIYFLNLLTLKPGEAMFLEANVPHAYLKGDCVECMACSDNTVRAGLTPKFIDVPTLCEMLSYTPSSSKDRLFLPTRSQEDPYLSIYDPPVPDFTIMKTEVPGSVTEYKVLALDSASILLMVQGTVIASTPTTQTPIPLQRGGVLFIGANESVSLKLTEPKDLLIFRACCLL
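Material: human phosphomannose isomerase with PGI, G6PDH, diaphorase coupling enzymes; amount: PMI at 15 ng/mL final; also added: Mannose-6-phosphate 1.0 mM (near-saturating) plus 0.22 mM NADP+; incubation: enzyme reaction with compound 20 min at room temperature; signal: resorufin fluorescence (Ex 544/Em 590 nm) from resazurin via diaphorase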
PMI activator = phosphomannose isomerase (human) activation | P34949 | purified human PMI, coupled resazurin fluorescence, 20 min; stronger effect = higher value; 1 = vehicle control, 0 substrate-free wells | activation factor at 20 µM | 190,000 tested, 0.005% active | AID 1214;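 active means activation factor of 2 or more at 20 µM, relative to plate controls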
WT yeast gro inh = growth inhibition of WT yeast, mitochondrial fusion screen; mitochondrial fusion phenotypic screen, WT strain; inhibition, % at 10 µM; 190,000 tested, 2.1% active; AID 1362; in the data active means inhibition above about 58%; tested in S. cerevisiae
Lmaj promast 1uM = blocks Leishmania major promastigote growth at 1 uM, repeat screen. shares compounds with Lmaj promast. L. major promastigote growth, resazurin fluorescence, 48 h. inhibition, % at 1 µM. 1,100 tested, 13% active. AID 1258;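 active means inhibition above about 50% in both repeat tests, limit read from the data; inconclusive means one repeat under the set limit, the other over it; inactive means both repeats under the set limit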
Large screens that a line does not name were inactive (follow-up assays come after a bar, where shown); ! = not confirmed by another sample.

C=CC[N+](C)(C)CCCNC(=O)/C=N/O	Lmaj promast 73.3 | Lmaj promast 1uM inactive
CCn1c(CCNC(=O)c2ccc(OC)cc2)nnc1SCC(=O)Nc1ccccc1F	none
O=c1oc2ccccc2nc1/C=C(O)/C=C\c1ccccc1	Lmaj promast 99 | Lmaj promast 1uM inactive
Cc1ccc2[nH]c(C(=O)NN=C3CCCCC3)c(-c3ccccc3)c2c1	none
COc1ccc(C(=O)N/C(=C/c2ccco2)C(=O)NC2CCS(=O)(=O)C2)cc1 (stereo not given)	none
Cc1ccccc1NC1=C/C(=N\S(=O)(=O)c2cccs2)c2ccccc2C1=O	Lmaj promast 100, WT yeast gro inh 89 | Lmaj promast 1uM 97
CCCCOC(=O)Nc1ccc(S(=O)(=O)Nc2cc(C)nc(C)n2)cc1	none
C[N+](C)(CC#Cc1ccccc1)CC(=O)c1ccccc1	none
CCc1c(C)c(C#N)c2nc3ccccc3n2c1NCc1ccccn1	none
C=CCN(CC=C)C(=O)C(=O)c1cc(C)n(-c2ccc([N+](=O)[O-])cc2)c1C	Lmaj promast 98 | Lmaj promast 1uM inactive
O=C(Nc1ccccc1)N(Cc1ccccc1)CC(O)C(F)(F)F (stereo not given)	none
COc1ccccc1/C=N/NC(=O)c1ccc(-c2ccccc2)cc1	none
CCN(CC)CCNC(=S)N1CCn2c(nc3ccccc32)C1	none
COc1cccc(C(=O)c2c(C)c(CCC#N)n3ccccc23)c1	none
COC(=O)c1ccc(COc2ccc(C3C4=C(CCCC4=O)Nc4onc(C)c43)cc2)cc1 (stereo not given)	Lmaj promast 100 | Lmaj promast 1uM 55
Cc1ccc([N+](=O)[O-])cc1N=Nc1c(-c2ccc([N+](=O)[O-])cc2)[nH]n(C(N)=S)c1=O	Lmaj promast 88.1 | Lmaj promast 1uM inactive
COC(=O)CN1C(c2ccc(Cl)cc2)=Nc2ccc(Cl)cc2C1c1ccccc1 (stereo not given)	Lmaj promast 64.8, WT yeast gro inh 81.8 | Lmaj promast 1uM inactive
O=C(OCc1ccccc1)N1CCOCCOCCN(C(=O)OCc2ccccc2)CCOCCOCC1	Lmaj promast 61 | Lmaj promast 1uM inactive
O=C(NCC1(c2ccccc2)CCOCC1)c1cccs1	none
C[C@H]1CC[C@H]2C(=O)N3[C@H](c4ccccc4Br)[C@@H](C)CC[C@H]3C(=O)N2[C@@H]1c1ccccc1Br	Lmaj promast 100, WT yeast gro inh 70 | Lmaj promast 1uM inactive
Cc1ccc(-n2nnnc2CCl)cc1	Lmaj promast 96 | Lmaj promast 1uM inactive
Cc1ccc(O)c(NC(=O)C2CC(c3c(F)cccc3Cl)=NO2)c1 (stereo not given)	none
CC1=CCC(/C=N\Nc2nnc3c(n2)[nH]c2ccccc23)CC1 (stereo not given)	Lmaj promast 51.8 | Lmaj promast 1uM inactive
Clc1ccc(-c2csc(N3CCSCC3)n2)cc1	none
Cc1noc(/C=C/c2ccco2)c1S(=O)(=O)N1CCC(C(=O)NCc2ccco2)CC1	Lmaj promast 77 | Lmaj promast 1uM inactive
CCCCOc1ccc(C(=O)N/N=C/c2cn[nH]c2-c2ccc(OC)c(OC)c2)cc1	none
O=C(O)CC1S/C(=N/N=C/C=C/c2ccccc2)NC1=O (stereo not given)	Lmaj promast 53! | Lmaj promast 1uM inactive
CC(=O)Nc1ccc(S(=O)(=O)NCCSCc2ccccc2Cl)cc1	Lmaj promast 68 | Lmaj promast 1uM inactive
OCCC1CN(Cc2cccc(C(F)(F)F)c2)CCN1Cc1ccccc1 (stereo not given)	Lmaj promast 80.3 | Lmaj promast 1uM inconclusive
CCOC(=O)c1nnn(-c2nonc2N)c1COc1c(C=O)cccc1OC	Lmaj promast 98 | Lmaj promast 1uM inactive
CN(/N=C/c1c[nH]c2ccccc12)c1cnn(-c2ccc(F)c(Cl)c2)c(=O)c1Cl	none
CCOc1ccc(Cn2c3ccc(OC)cc3c3nc4ccccc4nc32)cc1	Lmaj promast 54 | Lmaj promast 1uM inactive
CC(=O)Nc1ccc(C2=NN(c3ccccc3)C(c3cccs3)C2)cc1 (stereo not given)	Lmaj promast 66 | Lmaj promast 1uM inactive
S=c1[nH]nc(-c2cccnc2)n1/N=C/C=C/c1ccccc1	none
CC(C)C(=O)Nc1ccc2c(c1)C(=O)NC2=O	none
Cc1ccc(CNS(=O)(=O)/C=C/c2ccc3c(c2)OCO3)cc1	none
CCn1c2ccccc2c2nn(C)c(=N)nc21	Lmaj promast 96 | Lmaj promast 1uM inactive
CCC(C#CCN1CCCCC1)(CC)OCCC#N	Lmaj promast 64.7 | Lmaj promast 1uM inactive
O=C(Nc1ccccc1N1CCN(C(=O)c2ccccc2)CC1)c1cc(Br)ccc1Cl	none
NCCCCCc1nnc(SCc2cccc(Cl)c2)o1	Lmaj promast 98 | Lmaj promast 1uM inactive
Cc1ccc2c(c1)N(CC(=O)NCc1cccnc1)C(=O)CO2	none
COc1ccc(NC(=S)NCc2ccco2)c(OC)c1	none
CCOC(=O)C1=C(CSc2nc(-c3ccccc3)ccc2C#N)OC(N)=C(C#N)C1c1ccc(OC)cc1 (stereo not given)	none
CC(NC(=O)C(=O)NN=C1CCCCCCCCCCC1)c1ccccc1 (stereo not given)	none
COCCNC(=O)C1CC(=O)N(c2ccc(F)c(Cl)c2)C1 (stereo not given)	none (no result: Diaphorase act, PMI act hi M6P, PMI activator)
c1ccc(N2CCN(c3ccccc3)C2c2cccs2)cc1	Lmaj promast 94 | Lmaj promast 1uM inactive
Cc1ccc(NC(=O)c2ccc(Br)o2)cc1S(=O)(=O)N(C)C	Lmaj promast 60 | Lmaj promast 1uM inactive
CS(=O)(=O)c1ccc(Cl)c(NC(=O)C2CC(=O)N(Cc3ccccc3)C2)c1 (stereo not given)	none
Cc1ccc(S(=O)(=O)c2c(C)nn(-c3ccccc3)c2OC(=O)c2ccc(Br)o2)cc1	Lmaj promast 53 | Lmaj promast 1uM inactive
CCCOc1ccc(N)cc1N	Lmaj promast 74 | Lmaj promast 1uM inactive
Cc1ccc2nc(SC(C)C(=O)N3CCOCC3)[nH]c2c1 (stereo not given)	none
COC(=O)c1cc2c(ccn2-c2ccc(F)cc2)n1Cc1ccc(C#N)cc1	none
O=C(Cn1c(=O)oc2ccccc21)N1CCOCC1	none
Cc1ccc(NC(=O)Nc2sc(=S)n(C)c2C)cc1	Lmaj promast 58.6 | Lmaj promast 1uM inactive
CCN1C(=O)NC2=C(C(=O)c3ccccc32)C1c1ccccc1F (stereo not given)	Lmaj promast 99.8 | Lmaj promast 1uM inactive
CC(=O)c1c(N2CCN(c3cccc(Cl)c3)CC2)nc(=S)n(-c2ccccc2)c1C	Lmaj promast 91 | Lmaj promast 1uM inactive
COc1ccc(CCNC(=O)Nc2ccc([N+](=O)[O-])cc2)cc1OC	none
CC(OC(=O)c1cccc(S(=O)(=O)Nc2ccccc2F)c1)C(=O)NCc1ccc2c(c1)OCO2 (stereo not given)	none
COc1cc2c3nnc(-c4ccc(F)cc4)c-3cn(Cc3ccc(F)cc3)c2cc1OC	Lmaj promast 97 | Lmaj promast 1uM inactive
COc1ccccc1N1CCN(C(C)C(=O)Nc2ccc(S(=O)(=O)N3CCOCC3)cc2)CC1 (stereo not given)	none
CCN(Cc1nc2ccccc2c(=O)[nH]1)Cc1cc(=O)oc2cc(OC)ccc12	none
COC(=O)CCC(=O)Nc1ccc(Br)cc1	none
Nc1ccc(-c2nc3ccc(-c4nc5ccccc5o4)cc3[nH]2)cc1	Lmaj promast 75.6 | Lmaj promast 1uM inactive
O=[N+]([O-])c1cc(-c2nnc(C34CC5CC(CC(C5)C3)C4)o2)cc([N+](=O)[O-])c1	Lmaj promast 100 | Lmaj promast 1uM 96
CC1c2c([nH]c3ccccc23)CCC1C(=O)O (stereo not given)	none

High-throughput results (PubChem BioAssay)
